Assay results reported in ChEMBL document CHEMBL5678815 (Clin Cancer Res, 2017).

Legend:
[1] = molecular target: Calcium/calmodulin-dependent protein kinase type 1 (Homo sapiens) (UniProt Q14012); test: Inhibition of human CAMK1 assessed as remaining activity at 1 uM by ATP-competition binding assay relative to control
Method in brief: (§1)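 KINOMEscan ATP-site-dependent competition binding panel of 395 human kinases, with compound tested at 1 μM. Binding is reported as remaining signal relative to control.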

[2] = molecular target: Cyclin-dependent kinase 9 (Homo sapiens) (UniProt P50750); test: Inhibition of human CDK9 assessed as remaining activity at 1 uM by ATP-competition binding assay relative to control; method in brief: as §1
[3] = molecular target: Serine/threonine-protein kinase Chk2 (Homo sapiens) (UniProt O96017); test: Inhibition of human CHEK2 assessed as remaining activity at 1 uM by ATP-competition binding assay relative to control; method in brief: as §1
Chain of Serine/threonine-protein kinase Chk2 (Homo sapiens) (O96017 whole entry): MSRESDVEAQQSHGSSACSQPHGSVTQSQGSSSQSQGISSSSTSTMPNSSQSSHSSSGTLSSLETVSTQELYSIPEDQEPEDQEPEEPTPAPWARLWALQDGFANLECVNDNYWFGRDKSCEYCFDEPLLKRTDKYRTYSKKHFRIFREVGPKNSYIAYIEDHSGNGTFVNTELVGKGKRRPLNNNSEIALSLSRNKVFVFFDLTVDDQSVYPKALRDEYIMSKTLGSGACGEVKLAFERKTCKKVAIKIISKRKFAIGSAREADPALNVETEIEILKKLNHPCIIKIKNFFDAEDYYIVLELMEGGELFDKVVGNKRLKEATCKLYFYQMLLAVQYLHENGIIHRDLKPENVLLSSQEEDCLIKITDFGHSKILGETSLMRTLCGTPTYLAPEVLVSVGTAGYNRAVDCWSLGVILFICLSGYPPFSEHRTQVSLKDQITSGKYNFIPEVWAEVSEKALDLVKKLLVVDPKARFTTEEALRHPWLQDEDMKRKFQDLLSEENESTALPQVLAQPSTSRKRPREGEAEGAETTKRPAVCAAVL

[4] = molecular target: Tyrosine-protein kinase CSK (Homo sapiens) (UniProt P41240); test: Inhibition of human CSK assessed as remaining activity at 1 uM by ATP-competition binding assay relative to control; method in brief: as §1
[5] = molecular target: Casein kinase I isoform gamma-2 (Homo sapiens) (UniProt P78368); test: Inhibition of human CSNK1G2 assessed as remaining activity at 1 uM by ATP-competition binding assay relative to control; method in brief: as §1
Chain of Casein kinase I isoform gamma-2 (Homo sapiens) (P78368 whole entry, looked up, canonical isoform): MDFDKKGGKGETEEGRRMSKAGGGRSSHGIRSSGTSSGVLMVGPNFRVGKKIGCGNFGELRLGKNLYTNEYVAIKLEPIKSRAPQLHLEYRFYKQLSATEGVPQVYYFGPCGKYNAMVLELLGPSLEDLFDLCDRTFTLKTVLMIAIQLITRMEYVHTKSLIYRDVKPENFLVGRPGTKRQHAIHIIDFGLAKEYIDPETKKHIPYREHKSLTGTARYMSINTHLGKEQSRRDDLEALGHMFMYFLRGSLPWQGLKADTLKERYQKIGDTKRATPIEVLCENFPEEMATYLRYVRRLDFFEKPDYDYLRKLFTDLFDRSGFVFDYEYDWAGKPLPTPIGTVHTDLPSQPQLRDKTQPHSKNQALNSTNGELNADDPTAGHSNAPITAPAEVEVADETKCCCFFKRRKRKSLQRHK

[6] = test system: Epidermal growth factor receptor (Homo sapiens), P00533 [UNDEFINED MUTATION]; test: Inhibition of human EGFR L747-E749del/A750P mutant assessed as remaining activity at 1 uM by ATP-competition binding assay relative to control
Method in brief: (§2)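 KINOMEscan ATP-site-dependent competition binding assay across a 395-kinase human panel including mutants; compound tested at 1μM; binding expressed relative to control signal.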

[7] = molecular target: Ephrin type-A receptor 1 (Homo sapiens) (UniProt P21709); test: Inhibition of human EPHA1 assessed as remaining activity at 1 uM by ATP-competition binding assay relative to control; method in brief: as §1
Chain of Ephrin type-A receptor 1 (Homo sapiens) (P21709 whole entry): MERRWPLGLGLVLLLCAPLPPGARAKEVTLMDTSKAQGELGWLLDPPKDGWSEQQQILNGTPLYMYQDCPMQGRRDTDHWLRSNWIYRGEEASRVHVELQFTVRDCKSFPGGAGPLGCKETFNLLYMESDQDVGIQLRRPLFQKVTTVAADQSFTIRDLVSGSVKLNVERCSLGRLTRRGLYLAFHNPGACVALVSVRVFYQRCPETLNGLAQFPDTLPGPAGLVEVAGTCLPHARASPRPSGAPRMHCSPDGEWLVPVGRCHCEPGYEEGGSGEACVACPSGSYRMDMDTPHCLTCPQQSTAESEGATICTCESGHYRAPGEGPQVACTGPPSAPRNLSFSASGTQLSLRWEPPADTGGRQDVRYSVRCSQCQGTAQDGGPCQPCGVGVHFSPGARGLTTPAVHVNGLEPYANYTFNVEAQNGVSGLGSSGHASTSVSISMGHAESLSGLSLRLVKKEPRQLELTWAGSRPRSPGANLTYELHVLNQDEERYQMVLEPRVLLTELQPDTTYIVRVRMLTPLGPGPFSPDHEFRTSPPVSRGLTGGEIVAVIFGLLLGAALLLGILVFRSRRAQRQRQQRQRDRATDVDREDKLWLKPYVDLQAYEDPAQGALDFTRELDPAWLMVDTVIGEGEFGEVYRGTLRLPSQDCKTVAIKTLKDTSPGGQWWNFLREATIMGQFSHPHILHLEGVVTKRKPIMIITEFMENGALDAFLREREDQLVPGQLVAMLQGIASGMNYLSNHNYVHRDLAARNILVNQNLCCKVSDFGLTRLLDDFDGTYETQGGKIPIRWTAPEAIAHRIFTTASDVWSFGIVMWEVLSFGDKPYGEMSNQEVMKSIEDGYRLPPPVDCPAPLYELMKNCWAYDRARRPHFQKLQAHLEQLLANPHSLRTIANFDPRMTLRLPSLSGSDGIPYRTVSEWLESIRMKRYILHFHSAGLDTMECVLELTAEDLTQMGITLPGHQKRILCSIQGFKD

[8] = molecular target: Ephrin type-A receptor 7 (Homo sapiens) (UniProt Q15375); test: Inhibition of human EPHA7 assessed as remaining activity at 1 uM by ATP-competition binding assay relative to control; method in brief: as §1
Chain of Ephrin type-A receptor 7 (Homo sapiens) (Q15375 28-998 limits assumed): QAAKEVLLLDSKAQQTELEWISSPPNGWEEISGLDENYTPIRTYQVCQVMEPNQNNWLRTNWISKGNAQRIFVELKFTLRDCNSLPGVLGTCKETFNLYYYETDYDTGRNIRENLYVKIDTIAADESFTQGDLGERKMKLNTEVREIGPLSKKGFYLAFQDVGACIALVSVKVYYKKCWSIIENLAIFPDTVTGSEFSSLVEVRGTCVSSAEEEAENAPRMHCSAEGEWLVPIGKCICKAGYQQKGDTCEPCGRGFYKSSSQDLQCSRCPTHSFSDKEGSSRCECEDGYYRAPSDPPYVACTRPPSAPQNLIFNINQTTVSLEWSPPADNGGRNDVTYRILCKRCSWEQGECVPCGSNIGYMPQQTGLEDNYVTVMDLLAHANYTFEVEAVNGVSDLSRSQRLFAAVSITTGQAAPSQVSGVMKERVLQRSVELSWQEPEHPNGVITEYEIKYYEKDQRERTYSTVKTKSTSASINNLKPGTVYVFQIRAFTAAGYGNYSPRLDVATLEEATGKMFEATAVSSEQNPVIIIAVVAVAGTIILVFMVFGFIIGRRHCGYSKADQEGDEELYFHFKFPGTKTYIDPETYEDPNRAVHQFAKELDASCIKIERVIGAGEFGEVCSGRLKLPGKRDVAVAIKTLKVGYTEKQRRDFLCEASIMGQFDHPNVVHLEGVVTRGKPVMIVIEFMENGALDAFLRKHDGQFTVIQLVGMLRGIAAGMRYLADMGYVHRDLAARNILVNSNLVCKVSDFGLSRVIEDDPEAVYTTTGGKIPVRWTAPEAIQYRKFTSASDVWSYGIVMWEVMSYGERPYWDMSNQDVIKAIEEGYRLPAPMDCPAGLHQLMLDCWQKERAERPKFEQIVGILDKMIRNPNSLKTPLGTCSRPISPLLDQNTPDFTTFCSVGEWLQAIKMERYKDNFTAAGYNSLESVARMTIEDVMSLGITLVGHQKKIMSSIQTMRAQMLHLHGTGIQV

[9] = molecular target: Receptor tyrosine-protein kinase erbB-4 (Homo sapiens) (UniProt Q15303); test: Inhibition of human ERBB4 assessed as remaining activity at 1 uM by ATP-competition binding assay relative to control
Method in brief: (§3)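 Single-point profiling at 1μM in an ATP-site-dependent competition binding assay across a panel of 395 human kinases, including mutant forms. The read-out is kinase binding signal in the presence of test agent, expressed as inhibition relative to the control signal. This screen assessed noncovalent binding interactions.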

[10] = molecular target: Mitogen-activated protein kinase 6 (Homo sapiens) (UniProt Q16659); test: Inhibition of human ERK3 assessed as remaining activity at 1 uM by ATP-competition binding assay relative to control; method in brief: as §3
[11] = molecular target: Serine/threonine-protein kinase/endoribonuclease IRE1 (Homo sapiens) (UniProt O75460); test: Inhibition of human ERN1 assessed as remaining activity at 1 uM by ATP-competition binding assay relative to control; method in brief: as §3
[12] = test system: Fibroblast growth factor receptor 3 (Homo sapiens), P22607 [G697C]; test: Inhibition of human FGFR3 G697C mutant assessed as remaining activity at 1 uM by ATP-competition binding assay relative to control; method in brief: as §3
[13] = test system: eIF-2-alpha kinase GCN2 (Homo sapiens), Q9P2K8 [S808G]; test: Inhibition of human GCN2 S808G mutant kinase domain 2 assessed as remaining activity at 1 uM by ATP-competition binding assay relative to control; method in brief: as §3
[14] = test system: Mast/stem cell growth factor receptor Kit (Homo sapiens), P10721 [L576P]; test: Inhibition of human KIT L576P mutant assessed as remaining activity at 1 uM by ATP-competition binding assay relative to control; method in brief: as §3
[15] = test system: Mast/stem cell growth factor receptor Kit (Homo sapiens), P10721 [V559D]; test: Inhibition of human KIT V559D mutant assessed as remaining activity at 1 uM by ATP-competition binding assay relative to control; method in brief: as §3
[16] = test system: Mast/stem cell growth factor receptor Kit (Homo sapiens), P10721 [V559D,T670I]; test: Inhibition of human KIT V559D/T670I mutant assessed as remaining activity at 1 uM by ATP-competition binding assay relative to control; method in brief: as §3
Chain of Mast/stem cell growth factor receptor Kit (Homo sapiens), P10721 [V559D,T670I] (P10721 whole entry V559D/T670I): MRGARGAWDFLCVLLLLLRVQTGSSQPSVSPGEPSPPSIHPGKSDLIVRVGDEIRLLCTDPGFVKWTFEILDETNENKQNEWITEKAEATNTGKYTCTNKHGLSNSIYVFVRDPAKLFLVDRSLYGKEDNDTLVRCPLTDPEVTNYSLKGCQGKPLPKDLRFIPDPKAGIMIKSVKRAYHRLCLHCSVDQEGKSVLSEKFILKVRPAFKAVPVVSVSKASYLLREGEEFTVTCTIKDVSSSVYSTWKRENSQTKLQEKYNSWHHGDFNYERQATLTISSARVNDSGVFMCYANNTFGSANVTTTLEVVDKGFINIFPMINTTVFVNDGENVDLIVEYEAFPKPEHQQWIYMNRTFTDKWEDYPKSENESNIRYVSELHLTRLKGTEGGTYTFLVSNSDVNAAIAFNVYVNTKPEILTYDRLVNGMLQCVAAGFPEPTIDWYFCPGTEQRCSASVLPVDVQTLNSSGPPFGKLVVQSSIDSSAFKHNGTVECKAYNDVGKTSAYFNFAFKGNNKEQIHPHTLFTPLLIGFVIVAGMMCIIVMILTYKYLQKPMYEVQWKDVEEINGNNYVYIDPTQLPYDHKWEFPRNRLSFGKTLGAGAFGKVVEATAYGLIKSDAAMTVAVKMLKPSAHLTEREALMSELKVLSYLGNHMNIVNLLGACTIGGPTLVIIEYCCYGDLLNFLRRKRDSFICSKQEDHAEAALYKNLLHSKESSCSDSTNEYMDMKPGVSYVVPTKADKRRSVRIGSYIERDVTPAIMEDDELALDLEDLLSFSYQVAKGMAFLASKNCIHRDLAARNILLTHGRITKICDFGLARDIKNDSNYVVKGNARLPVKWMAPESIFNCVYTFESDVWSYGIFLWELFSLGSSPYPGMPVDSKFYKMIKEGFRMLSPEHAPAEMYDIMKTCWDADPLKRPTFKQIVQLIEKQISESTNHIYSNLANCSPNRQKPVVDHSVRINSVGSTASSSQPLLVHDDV

[17] = molecular target: Serine/threonine-protein kinase 3 (Homo sapiens) (UniProt Q13188); test: Inhibition of human MST2 assessed as remaining activity at 1 uM by ATP-competition binding assay relative to control; method in brief: as §3
Chain of Serine/threonine-protein kinase 3 (Homo sapiens) (Q13188 whole entry): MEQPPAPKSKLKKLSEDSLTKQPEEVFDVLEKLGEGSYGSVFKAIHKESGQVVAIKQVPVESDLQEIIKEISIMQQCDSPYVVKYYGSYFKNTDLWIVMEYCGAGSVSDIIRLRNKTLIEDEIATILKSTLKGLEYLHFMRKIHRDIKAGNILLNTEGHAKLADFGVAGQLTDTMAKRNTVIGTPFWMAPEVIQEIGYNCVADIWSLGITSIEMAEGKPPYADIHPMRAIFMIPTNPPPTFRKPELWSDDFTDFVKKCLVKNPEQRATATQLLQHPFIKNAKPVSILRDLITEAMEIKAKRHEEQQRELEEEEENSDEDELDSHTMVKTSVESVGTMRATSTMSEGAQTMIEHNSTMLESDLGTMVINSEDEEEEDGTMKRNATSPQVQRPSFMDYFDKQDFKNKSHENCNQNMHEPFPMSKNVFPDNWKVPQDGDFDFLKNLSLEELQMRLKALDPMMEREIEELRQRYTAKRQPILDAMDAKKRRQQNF

[18] = molecular target: Serine/threonine-protein kinase PAK 3 (Homo sapiens) (UniProt O75914); test: Inhibition of human PAK3 assessed as remaining activity at 1 uM by ATP-competition binding assay relative to control; method in brief: as §3
[19] = molecular target: Serine/threonine-protein kinase pim-2 (Homo sapiens) (UniProt Q9P1W9); test: Inhibition of human PIM2 assessed as remaining activity at 1 uM by ATP-competition binding assay relative to control
Method in brief: (§4)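 Single-concentration (1 μM) screen in an ATP-site-dependent competition binding assay (KINOMEscan, outsourced) covering 395 human kinases, mutants included. Non-covalent binding was read as the remaining signal relative to the control signal.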

[20] = molecular target: Serine/threonine-protein kinase N1 (Homo sapiens) (UniProt Q16512); test: Inhibition of human PKN1 assessed as remaining activity at 1 uM by ATP-competition binding assay relative to control; method in brief: as §4
[21] = molecular target: Serine/threonine-protein kinase PLK4 (Homo sapiens) (UniProt O00444); test: Inhibition of human PLK4 assessed as remaining activity at 1 uM by ATP-competition binding assay relative to control; method in brief: as §4
[22] = test system: Proto-oncogene tyrosine-protein kinase receptor Ret (Homo sapiens), P07949 [V804L]; test: Inhibition of human RET V804L assessed as remaining activity at 1 uM by ATP-competition binding assay relative to control; method in brief: as §2
[23] = molecular target: Serine/threonine-protein kinase SIK1 (Homo sapiens) (UniProt P57059); test: Inhibition of human SIK assessed as remaining activity at 1 uM by ATP-competition binding assay relative to control; method in brief: as §4
[24] = molecular target: Proto-oncogene tyrosine-protein kinase Src (Homo sapiens) (UniProt P12931); test: Inhibition of human SRC assessed as remaining activity at 1 uM by ATP-competition binding assay relative to control; method in brief: as §4
[25] = molecular target: Tyrosine-protein kinase Tec (Homo sapiens) (UniProt P42680); test: Inhibition of human TEC assessed as remaining activity at 1 uM by ATP-competition binding assay relative to control; method in brief: as §2
[26] = molecular target: Activated CDC42 kinase 1 (Homo sapiens) (UniProt Q07912); test: Inhibition of human TNK2 assessed as remaining activity at 1 uM by ATP-competition binding assay relative to control; method in brief: as §4
[27] = molecular target: Serine/threonine-protein kinase TNNI3K (Homo sapiens) (UniProt Q59H18); test: Inhibition of human TNNI3K assessed as remaining activity at 1 uM by ATP-competition binding assay relative to control; method in brief: as §4
[28] = molecular target: Tyrosine-protein kinase TXK (Homo sapiens) (UniProt P42681); test: Inhibition of human TXK assessed as remaining activity at 1 uM by ATP-competition binding assay relative to control; method in brief: as §4
Chain of Tyrosine-protein kinase TXK (Homo sapiens) (P42681 whole entry): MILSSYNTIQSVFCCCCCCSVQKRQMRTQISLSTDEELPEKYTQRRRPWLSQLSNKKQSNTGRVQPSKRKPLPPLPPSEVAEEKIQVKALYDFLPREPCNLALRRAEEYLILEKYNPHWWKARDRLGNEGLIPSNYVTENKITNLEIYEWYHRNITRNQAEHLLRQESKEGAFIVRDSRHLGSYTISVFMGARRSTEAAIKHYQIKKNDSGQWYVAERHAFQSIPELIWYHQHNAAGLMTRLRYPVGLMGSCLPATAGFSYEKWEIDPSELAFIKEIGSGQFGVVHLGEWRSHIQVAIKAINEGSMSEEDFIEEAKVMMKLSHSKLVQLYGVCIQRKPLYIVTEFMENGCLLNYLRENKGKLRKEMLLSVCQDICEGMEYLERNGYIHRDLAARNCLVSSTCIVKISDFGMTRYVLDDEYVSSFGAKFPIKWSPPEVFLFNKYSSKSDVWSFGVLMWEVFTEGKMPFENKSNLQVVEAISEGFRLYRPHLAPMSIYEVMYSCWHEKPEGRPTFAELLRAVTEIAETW

`CC#CC(=O)N1CCC[C@H]1c1nc(-c2ccc(C(=O)Nc3ccccn3)cc2)c2c(N)nccn12` [ACALABRUTINIB] was tested, and the Activity [1] was 87%, the Activity [2] was 87% and the Activity [3] was 94%. It also gave an Activity [4] of 86%, an Activity [5] of 82% and an Activity [6] of 87%. For the same molecule, the Activity [7] was 76%, the Activity [8] was 94% and the Activity [9] was 4.3%. The Activity [10] was 94%, the Activity [11] was 85% and the Activity [12] was 77%. For the same molecule, the Activity [13] was 90%, the Activity [14] was 63% and the Activity [15] was 53%. For the same molecule, the Activity [16] was 55%, the Activity [17] was 65% and the Activity [18] was 73%. For the same molecule, the Activity [19] was 79%, the Activity [20] was 94% and the Activity [21] was 80%. For the same molecule, the Activity [22] was 93%, the Activity [23] was 88% and the Activity [24] was 78%. It also gave an Activity [25] of 6.4%, an Activity [26] of 93% and an Activity [27] of 38%. For the same molecule, the Activity [28] was 24%.
